According to ChEMBL document CHEMBL1255391, “Rates and mechanisms of resistance development in Mycobacterium tuberculosis to a novel diarylquinoline ATP synthase inhibitor” (2010):
Values after ≈ are worked out from the molar mass of the structure shown.

Columns and labels:
Format in all cases: functional
[1] = system: Mycobacterium tuberculosis; experiment: Antimicrobial activity against drug-susceptible Mycobacterium tuberculosis isolate 4 expressing wild type atpE selected after 10 times MIC drug exposure
Method in brief: (§1)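 Each resistant mutant clone (one colony picked per independent fluctuation culture selected on drug agar) is suspended in PBS, sonicated and applied by 96-pin replicator. Nonselective and rifampin control plates are included. Plates are read after 4 weeks; MIC is the lowest concentration with no visible growth.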

[2] = system: Mycobacterium tuberculosis; experiment: Antimicrobial activity against drug-susceptible Mycobacterium tuberculosis isolate 4 expressing wild type atpE and F0 operon selected after 10 times MIC drug exposure; method in brief: as §1
[3] = system: Mycobacterium tuberculosis; experiment: Antimicrobial activity against drug-susceptible Mycobacterium tuberculosis isolate 6 expressing wild type atpE selected after 30 times MIC drug exposure; method in brief: as §1
[4] = system: Mycobacterium tuberculosis; experiment: Antimicrobial activity against drug-susceptible Mycobacterium tuberculosis H37Rv expressing wild type atpE selected after 10 times MIC drug exposure; method in brief: as §1
[5] = system: Mycobacterium tuberculosis; experiment: Antimicrobial activity against drug-susceptible Mycobacterium tuberculosis H37Rv expressing wild type atpE selected after 30 times MIC drug exposure; method in brief: as §1
[6] = system: Mycobacterium tuberculosis; experiment: Antimicrobial activity against drug-susceptible Mycobacterium tuberculosis isolate 6 expressing wild type atpE selected after 10 times MIC drug exposure; method in brief: as §1
[7] = system: Mycobacterium tuberculosis; experiment: Antimicrobial activity against drug-susceptible Mycobacterium tuberculosis H37Rv
[8] = system: Mycobacterium tuberculosis; experiment: Antimicrobial activity against drug-susceptible Mycobacterium tuberculosis Mycobacterium tuberculosis H37Rv expressing wild type atpE and F0 operon selected after 10 times MIC drug exposure; method in brief: as §1

`COc1nc2ccc(Br)cc2cc1[C@@H](c1ccccc1)[C@@](O)(CCN(C)C)c1cccc2ccccc12` [BEDAQUILINE] showed an MIC [1] of 0.12 µg/mL (≈ 0.216 µM), an MIC [2] of 0.3 µg/mL (≈ 0.54 µM) and an MIC [3] of 0.12 µg/mL (≈ 0.216 µM). It also gave an MIC [4] of 0.48 µg/mL (≈ 0.864 µM), an MIC [5] of 0.24 µg/mL (≈ 0.432 µM) and an MIC [6] of 0.24 µg/mL (≈ 0.432 µM). It also gave an MIC [7] of 0.03 µg/mL (≈ 0.054 µM) and an MIC [8] of 0.48 µg/mL (≈ 0.864 µM).
